# The list is not random: actives were taken first. Their share in the collection is about 2.3%.
# TRPC6 act: activators of mouse TRPC6 channel | B-score at 10 µM | AID 2550 | HEK293-TRPC6 membrane potential dye fluorescence; active compounds read high | Q61143 | 310,000 compounds, 0.13% hits;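 active means B-score of the integrated fluorescence ratio above library mean plus 3 SD, and starting fluorescence ratio within library mean plus 5 SD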;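 further: higher score means more depolarization so channel activation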
# TRPC4 potent: allosteric potentiators of mouse TRPC4 channel | Q9QUQ5 | HEK293 TRPC4beta/mu-opioid, DAMGO EC20, Fluo-4 Ca2+ flux; active compounds read high | B-score at 10 µM | 310,000 compounds, 0.42% hits | AID 2227;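 active means B-score of calcium response area above 5 SD of library B-scores, with initial fluorescence ratio within 5 SD of library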;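 further: B-score of integrated fluorescence ratio over time as area under calcium response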
# TRPC6 inhibitor: blocks the mouse TRPC6 cation channel. Q61143. HEK293-TRPC6, membrane potential dye, ACh-evoked depolarization; active compounds read low. B-score at 10 µM. 310,000 compounds, 1.1% hits;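 active means B-score under library mean minus 3 SD, initial fluorescence not abnormally high, positive integrated signal ratio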;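 further: B-score derived from integrated fluorescence ratio over the kinetic read; more negative B-score means stronger inhibition of depolarization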
# TRPC4 agonist: activators of mouse TRPC4 channel; B-score at 10 µM; Q9QUQ5; HEK293 TRPC4beta/mu-opioid, Fluo4 calcium fluorescence; active compounds read high; 310,000 compounds, 0.49% hits;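 active means B-score above 5 SD of library B-scores, and initial fluorescence ratio not above library mean plus 5 SD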;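 further: positive B-score marks a calcium rise read as TRPC4 activation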
#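 System – HEK293 cells stably co-expressing mouse TRPC4beta and mu-opioid receptor · Signal – Fluo4 calcium-sensitive dye fluorescence, kinetic, 1 Hz baseline · Benchmarks – buffer (low) and maximal DAMGO (high) · Read-out – B score of integrated fluorescence ratio per well · Incubation – dye loading 45 min room temperature, 110 s kinetic read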
# TRPC4 inh: inhibitors of mouse TRPC4 channel; Q9QUQ5; HEK293 TRPC4beta/mu-opioid, DAMGO-evoked Fluo4 calcium flux; active compounds read low; B-score at 10 µM; 300,000 compounds, 0.39% hits;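 active means B-score over 3 SD under the library average, no early fluorescence shift, positive overall ratio signal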
#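 Test system – stable TRPC4beta/mu-opioid receptor HEK293 cells · Probe or stimulus – DAMGO, a submaximal dose followed by a maximal one · Dosing – one concentration per compound · Signal – Fluo4 calcium fluorescence by kinetic imaging, 5 s 1 Hz baseline · Evaluation – per-well B score of integrated baseline-normalized Fluo4 ratio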
# TRPC4 spec 2: second selectivity test of TRPC6 inhibitors: effect on mouse TRPC4; shares compounds with TRPC6 inhibitor; AID 2776; inhibition, % at 10 µM; HEK293 TRPC4/MOR, membrane potential dye fluorescence; channel activated by saturating DAMGO dose; 920 compounds, 42% hits;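 active means compounds whose fluorescence signal differed from control wells by over 3 SD, either direction, in both duplicate plates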
# TRPC4 spec: selectivity of TRPC6 inhibitors: effect on mouse TRPC4; HEK293 TRPC4/mu-opioid, membrane potential fluorescence; activity change, negative = inhibition, % at 10 µM; 920 compounds, 61% hits; shares compounds with TRPC6 inhibitor;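 active means rise or fall in signal beyond 3 SD of buffer-only wells in both replicate plates, either sign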;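 further: integrated kinetic ratio of fluorescence range over baseline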
# HEK293 MPD ctr 2-1: parental HEK293 nonspecific activity of TRPC6 inhibitors, second screen | signal change vs control, % at 10 µM | parental HEK293 membrane potential dye fluorescence; maximal acetylcholine challenge after compound addition | shares compounds with TRPC6 inhibitor | AID 2779 | 920 compounds, 31% hits;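 active means membrane potential signal moving either way by over 3 SD of the maximum-effect control, in both duplicate plates, meaning non-specific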
# HEK293 MPD ctr-1: checks TRPC6 inhibitor effects in parental HEK293 cells; 920 compounds, 60% hits; membrane potential signal change, % at 10 µM; shares compounds with TRPC6 inhibitor; parental HEK293 membrane potential dye fluorescence;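 active means membrane potential signal shifting up or down by more than 3 SD of buffer-only wells, on both duplicate plates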
# HEK293 MPD ctr-2: checks TRPC6 modulator effects in parental HEK293 cells | membrane potential signal change, % at 10 µM | shares compounds with TRPC6 inhibitor | 2,400 compounds, 51% hits | membrane potential dye fluorescence;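 active means membrane potential signal moves up or down beyond 5 SD from buffer-only wells, on both duplicate plates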
# HEK293 MPD ctr 2-2: second check of TRPC6 modulator effects in parental HEK293 cells. membrane potential dye fluorescence; after compound, maximal acetylcholine stimulation. shares compounds with TRPC6 inhibitor. inhibition, % at 10 µM. 2,400 compounds, 14% hits. AID 488926;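 active means membrane potential signal drops by more than 5 SD from the mean control signal, in both duplicate plates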;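 further: plate controls were acetylcholine ECmax control wells for no effect and buffer only wells for full effect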
# TRPC4 ctr mod: mouse TRPC4 off-target activity of TRPC6 modulators; shares compounds with TRPC6 inhibitor; 2,400 compounds, 69% hits; percent change from control (negative = decrease, positive = increase), % at 10 µM; HEK293 TRPC4/mu-opioid, membrane potential fluorescence; AID 488927;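 active means membrane potential signal moved up or down beyond 5 SD of buffer control wells, in both duplicate plates, actives on both sides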;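 further: plate controls were assay buffer wells for no effect and DAMGO maximal-effect wells for full effect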
# TRPC4/MOR inh 2: second check of whether TRPC6 modulators also affect mouse TRPC4. shares compounds with TRPC6 inhibitor. HEK293 TRPC4/mu-opioid, membrane potential dye fluorescence; stimulated with maximal-effect DAMGO. inhibition, % at 10 µM. 2,400 compounds, 55% hits. AID 488928;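 active means drop in membrane potential signal beyond 5 SD of the control wells in both duplicate plates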;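 further: TRPC4 counter screen for TRPC6 hits run under conditions tuned for TRPC6 not TRPC4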
# TRPC6 inh conf: confirmation of mouse TRPC6 inhibitors. AID 488960. shares compounds with TRPC6 inhibitor. 3,300 compounds, 43% hits. HEK293-TRPC6, membrane potential dye, ACh-evoked depolarization. inhibition, % at 10 µM;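 active means fluorescence ratio falls more than 5 SD below the full-stimulation control mean, in both duplicate runs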;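 further: integrated fluorescence ratio of peak minus minimum over baseline after agonist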
# TRPC6 act conf: confirmation of mouse TRPC6 activators. shares compounds with TRPC6 inhibitor. HEK293-TRPC6 membrane potential dye fluorescence, FDSS. activation, % at 10 µM. 2,800 compounds, 11% hits;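 active means ratio signal rise beyond 5 SD above unstimulated control wells' mean, seen in both duplicate runs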;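 further: plate controls were buffer EC0 wells for no effect and acetylcholine ECmax response for full effect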
# Numbers without * were called inactive; i = inactive; . = no result given; ! = repeats disagree.
SMILES,TRPC6 act,TRPC4 potent,TRPC6 inhibitor,TRPC4 agonist,TRPC4 inh,HEK293 MPD ctr-2,HEK293 MPD ctr 2-2,TRPC4 ctr mod,TRPC4/MOR inh 2,TRPC6 inh conf,TRPC6 act conf,others
O=C(CSc1nnc(-c2cccs2)n1CC1CCCO1)N1CCCC1 (centres undefined),i,i,i,i,i,.,.,.,.,.,.,
CSc1ccccc1OCc1cc(C(=O)N(Cc2nccn2C)C(C)C)no1,i,i,i,i,i,.,.,.,.,.,.,
CCOCCCNS(=O)(=O)c1cc(Br)cc2c1N(C(=O)C1CC1)CC2,i,i,i,i,i,.,.,.,.,.,.,
CCOc1ccc(NC(C)c2cc(Cl)ccc2O)cc1 (centres undefined),i,i,-5.2*,i,i,i,i,-15%*,38%*,i,i,
O=C/C=C/c1c(-c2ccccc2)cc2oc3ccccc3cc1-2,i,i,-9.3*,i,i,.,.,.,.,i,i,TRPC4 spec 2=i;TRPC4 spec=i;HEK293 MPD ctr 2-1=i;HEK293 MPD ctr-1=i
CCOc1ccc(S(=O)(=O)Nc2cc(Cl)ccc2O)cc1,i,i,-5.3*,i,i,i,i,-16%*,i,i,i,
COC(=O)c1ccc(N2CCc3ccccc32)c([N+](=O)[O-])c1,i,i,-5.3*,i,i,i,i,-16%*,40%*,i,i,
Cc1cc(C)n(C(=O)CNC(=O)c2cccc(Br)c2)n1,i,i,-5.8*,i,i,i,i,i,i,i,i,
Cn1c(=O)n(C)c2cc([N+](=O)[O-])c(N3CCN(CCO)CC3)cc21,i,i,-6.8*,i,i,-370%*,70%*,-50%*,42%*,44%*,i,
CC(C)c1ccc(NC2CCCN(C(=O)c3cnc4ccccn4c3=O)C2)cc1 (centres undefined),i,i,-7*,i,i,.,.,.,.,i,i,TRPC4 spec 2=i;TRPC4 spec=i;HEK293 MPD ctr 2-1=i;HEK293 MPD ctr-1=i
COCCNc1oc(/C=C/c2ccccc2)nc1C#N,i,i,i,i,i,.,.,.,.,.,.,
CCCn1c(=O)c2ccccc2n2c(SC(C)C(N)=O)nnc12 (centres undefined),i,i,i,i,i,.,.,.,.,.,.,
COc1ccc(S(=O)(=O)CCC(=O)NC2CCCCC2)cc1,i,i,-8.1*,i,i,.,.,.,.,i,i,TRPC4 spec 2=i;TRPC4 spec=i;HEK293 MPD ctr 2-1=i;HEK293 MPD ctr-1=i
CCCCS(=O)(=O)N1CCN(S(=O)(=O)c2ccc(Cl)s2)CC1,i,i,i,i,i,.,.,.,.,.,.,
NCCCCCc1nnc(SCc2ccc(Cl)cc2Cl)o1,i,i,-6.2*,i,i,i,i,14%*,53%*,i,.,
O=C(OCc1csc(-c2ccccc2)n1)c1ccc(O)cc1,i,i,-10*,i,i,.,.,.,.,73%*,.,TRPC4 spec 2=i;TRPC4 spec=-9.2%*;HEK293 MPD ctr 2-1=i;HEK293 MPD ctr-1=i
O=C(/C=C/c1ccccc1)N(c1ccccn1)C1CCCCC1,i,i,i,i,i,.,.,.,.,.,.,
CC(=O)Nc1ccc(CN2CCC(CO)(CCOc3ccccc3)CC2)cc1,i,i,i,i,i,.,.,.,.,.,.,
Cc1cc(C)nc(SCC(=O)N(C)CC(=O)Nc2c(Cl)cccc2Cl)n1,i,i,i,i,i,.,.,.,.,.,.,
COc1ccc(C(C(=O)NCC2CCCO2)N(Cc2cccs2)C(=O)c2snc(C(N)=O)c2N)cc1 (centres undefined),i,i,i,i,i,.,.,.,.,.,.,
O=Cc1c(-c2ccccc2)cc2oc3ccccc3cc1-2,i,i,i,i,i,.,.,.,.,.,.,
CC(C)Sc1nc2c(c(=O)[nH]c(=O)n2C)n1CC(O)COc1ccccc1 (centres undefined),i,i,-5.8*,i,i,i,i,10%*,i,66%*,i,
O=C(CN1C(=O)CCS(=O)(=O)c2ccccc21)Nc1ccc(Cl)cc1,i,i,i,i,i,.,.,.,.,.,.,
Nc1c2c(nc3ccccc13)N(C1CCCCC1)CC2,i,i,-12*,i,-6*,.,.,.,.,109%*,i,TRPC4 spec 2=27%*;TRPC4 spec=-28%*;HEK293 MPD ctr 2-1=-2.5%*;HEK293 MPD ctr-1=-388%*
COc1cccc(C(=O)NCC(=O)N2CCC3(CC2)NCCc2[nH]cnc23)c1,i,i,i,i,i,.,.,.,.,.,.,
S=C(NCCN(C1CCCCC1)C1CCCC1)Nc1cccc(Cl)c1,i,i,-6.1*,i,i,95%*,i,18%*,70%*,56%*,.,
Cc1cc(C)c2nc3nc(C)c(C)cc3c(N)c2c1,i,i,-5.8*,i,i,i,i,-25%*,34%*,59%*,i,
CCCn1ncc(CN2CCC(Cc3cccc(F)c3)(C(=O)OCC)CC2)c1C,i,i,i,i,i,.,.,.,.,.,.,
